Measurements: ChEMBL document CHEMBL4145619, “Computer-Assisted Discovery of Retinoid X Receptor Modulating Natural Products and Isofunctional Mimetics” (J Med Chem, 2018)
Calls of active or inactive are those of the source. No cut-off for these calls is given here.

What was measured:
Assay type in all cases: cell-based
[1] = molecular target: T1, Bile acid receptor (Homo sapiens) (UniProt Q96RI1); assay: Transactivation of human Gal4-fused FXR LBD expressed in HEK293T cells at 30 uM after 12 to 14 hrs by dual-glo luciferase assay
T1 sequence (whole entry): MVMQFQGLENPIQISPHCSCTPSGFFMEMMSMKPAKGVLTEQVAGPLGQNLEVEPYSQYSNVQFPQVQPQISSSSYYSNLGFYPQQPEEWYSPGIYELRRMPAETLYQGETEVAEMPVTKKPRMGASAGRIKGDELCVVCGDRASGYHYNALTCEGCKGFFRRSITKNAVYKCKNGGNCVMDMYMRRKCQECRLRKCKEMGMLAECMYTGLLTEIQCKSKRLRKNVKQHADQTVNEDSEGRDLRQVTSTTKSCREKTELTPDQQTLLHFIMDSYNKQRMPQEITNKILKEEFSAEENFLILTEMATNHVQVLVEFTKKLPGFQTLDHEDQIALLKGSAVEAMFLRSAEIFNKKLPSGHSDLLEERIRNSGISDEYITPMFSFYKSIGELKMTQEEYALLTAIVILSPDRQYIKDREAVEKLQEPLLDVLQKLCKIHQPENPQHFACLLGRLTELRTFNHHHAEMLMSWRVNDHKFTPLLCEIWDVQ
In short: (§1)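 Single-concentration selectivity profiling in Gal4-hybrid reporter gene assays in HEK293T cells. Each nuclear receptor construct (RAR, PPAR, LXR, FXR, CAR, VDR, PXR, RXR) was tested at 30 μM.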

[2] = molecular target: T2, Oxysterols receptor LXR-alpha (Homo sapiens) (UniProt Q13133); assay: Transactivation of human Gal4-fused LXRalpha LBD expressed in HEK293T cells at 30 uM after 12 to 14 hrs by dual-glo luciferase assay; in short: as §1
T2 sequence (whole entry): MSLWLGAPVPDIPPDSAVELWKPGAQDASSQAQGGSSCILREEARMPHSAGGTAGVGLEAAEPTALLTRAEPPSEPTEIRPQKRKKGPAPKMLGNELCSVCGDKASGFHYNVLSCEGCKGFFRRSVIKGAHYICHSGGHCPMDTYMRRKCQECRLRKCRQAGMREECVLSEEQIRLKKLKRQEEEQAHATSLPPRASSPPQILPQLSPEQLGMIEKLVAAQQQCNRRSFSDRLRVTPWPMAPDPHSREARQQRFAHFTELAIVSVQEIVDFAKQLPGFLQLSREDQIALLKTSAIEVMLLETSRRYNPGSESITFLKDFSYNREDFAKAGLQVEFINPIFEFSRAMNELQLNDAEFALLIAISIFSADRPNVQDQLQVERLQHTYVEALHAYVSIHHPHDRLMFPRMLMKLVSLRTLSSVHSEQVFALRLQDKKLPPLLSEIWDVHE

[3] = molecular target: Retinoid X receptor (Homo sapiens) (UniProt P28702+P48443+P19793); assay: Transactivation of RXR in human HepG2 cells assessed as induction of ABCA1 mRNA expression at 30 uM after 8 hrs by qRT-PCR analysis
Retinoid X receptor (Homo sapiens), sequence (P19793 whole entry, looked up): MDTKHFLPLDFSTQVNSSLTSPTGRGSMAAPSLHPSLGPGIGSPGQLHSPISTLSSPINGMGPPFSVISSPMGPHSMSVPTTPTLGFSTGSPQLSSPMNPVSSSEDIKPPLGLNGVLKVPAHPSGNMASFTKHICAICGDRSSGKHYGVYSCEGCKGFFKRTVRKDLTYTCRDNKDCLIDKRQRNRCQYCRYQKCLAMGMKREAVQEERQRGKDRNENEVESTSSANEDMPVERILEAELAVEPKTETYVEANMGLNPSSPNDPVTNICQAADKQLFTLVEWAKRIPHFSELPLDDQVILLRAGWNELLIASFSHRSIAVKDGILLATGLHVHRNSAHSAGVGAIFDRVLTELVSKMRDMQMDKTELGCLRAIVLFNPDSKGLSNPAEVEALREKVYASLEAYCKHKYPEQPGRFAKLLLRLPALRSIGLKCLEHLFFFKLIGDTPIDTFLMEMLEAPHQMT
Retinoid X receptor (Homo sapiens), sequence (P28702 whole entry, looked up): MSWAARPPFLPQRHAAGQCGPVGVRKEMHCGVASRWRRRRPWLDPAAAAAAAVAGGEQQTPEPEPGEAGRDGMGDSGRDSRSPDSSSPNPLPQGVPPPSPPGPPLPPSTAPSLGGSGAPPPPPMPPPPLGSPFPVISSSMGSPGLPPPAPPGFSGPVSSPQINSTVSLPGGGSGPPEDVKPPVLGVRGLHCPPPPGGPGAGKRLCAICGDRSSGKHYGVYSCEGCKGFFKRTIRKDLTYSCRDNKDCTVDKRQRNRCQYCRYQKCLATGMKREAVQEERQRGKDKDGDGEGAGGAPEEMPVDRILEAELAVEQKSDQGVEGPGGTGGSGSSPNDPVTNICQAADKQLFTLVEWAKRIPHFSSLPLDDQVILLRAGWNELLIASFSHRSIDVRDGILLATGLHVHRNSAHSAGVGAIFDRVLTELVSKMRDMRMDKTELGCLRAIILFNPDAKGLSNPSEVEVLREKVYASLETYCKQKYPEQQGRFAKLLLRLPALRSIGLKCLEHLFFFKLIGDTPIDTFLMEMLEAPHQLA
Retinoid X receptor (Homo sapiens), sequence (P48443 whole entry, looked up): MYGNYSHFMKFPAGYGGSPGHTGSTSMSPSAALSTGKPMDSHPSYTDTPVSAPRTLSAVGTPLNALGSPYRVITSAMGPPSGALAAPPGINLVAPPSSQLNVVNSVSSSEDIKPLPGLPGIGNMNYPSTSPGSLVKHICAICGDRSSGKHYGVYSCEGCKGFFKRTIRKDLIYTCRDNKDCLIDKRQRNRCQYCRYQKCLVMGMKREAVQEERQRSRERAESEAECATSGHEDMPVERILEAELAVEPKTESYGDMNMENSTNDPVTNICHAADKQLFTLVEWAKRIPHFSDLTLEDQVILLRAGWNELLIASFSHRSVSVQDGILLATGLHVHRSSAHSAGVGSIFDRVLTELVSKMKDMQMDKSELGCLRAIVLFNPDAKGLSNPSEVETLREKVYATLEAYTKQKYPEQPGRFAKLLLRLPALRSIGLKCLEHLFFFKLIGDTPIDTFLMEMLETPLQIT
In short: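 HepG2 cells were treated and ABCA1 or ApoE mRNA levels measured. Results are given as mean fold induction versus 0.1% DMSO vehicle ± SEM, n = 3. Significance was set at p < 0.05, 0.01 or 0.001.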

Activity [1]: inactive
Activity [2]: inactive
Activity [3]: Active
SMILES: CC1=C2[C@H](/C=C(\C)C(=O)O)CC[C@@H](C)[C@H]2CC1 [VALERENIC ACID]
